The test system of data set [1] is Aspergillus fumigatus. The experiment in a line: Antifungal activity against Aspergillus fumigatus 7544 after 48 hrs by serial dilution method. The data set is classed as functional. The note with it: Aspergillus fumigatus, 7544, 48 h. In a few lines: (§1)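 MIC by broth serial dilution per NCCLS/CLSI (M27-A3 yeasts, M38-A2 filamentous) in 96-well plates; ATCC strains plus clinical isolates; C. parapsilosis 22019 run as quality-control strain in every assay. Compounds dissolved in DMSO, serially diluted in growth medium; incubation 35 °C; MIC read at 24 h (Candida), 48 h (A. fumigatus), 72 h (C. neoformans).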

In data set [2] the test system is Candida albicans. Kind of data set: Antifungal activity against Candida albicans Y0109 after 24 hrs by serial dilution method. The data set is classed as functional. The conditions noted are these: Y0109, 24 h. In a few lines: as §1
Data set [3] relates to Cryptococcus neoformans. The experiment in a line: Antifungal activity against Cryptococcus neoformans 32609 after 72 hrs by serial dilution method. The note with it: Cryptococcus neoformans, 32609, 72 h. The format is functional. In a few lines:
as §1

In data set [4] the test system is Nakaseomyces glabratus. The experiment in a line: Antifungal activity against Candida glabrata 537 after 24 hrs by serial dilution method. The data set is classed as functional. The conditions noted are these: Nakaseomyces glabratus, 537, 24 h. Put shortly:
as §1

For data set [5], the system named is Candida parapsilosis. Kind of data set: Antifungal activity against Candida parapsilosis 22019 after 24 hrs by serial dilution method. The data set is classed as functional. The conditions noted are these: Lodderomyces parapsilosis, 22019, 24 h. In a few lines:
as §1

Data set [6] relates to Candida albicans. Kind of data set: Antifungal activity against Candida albicans SC5314 after 24 hrs by serial dilution method. The format is functional. The note with it: SC5314, 24 h. Put shortly: as §1
Data set [7] relates to Liver microsome. Kind of data set: Intrinsic clearance in human liver microsomes assessed per mg of protein at 0.1 uM measured up to 60 mins by MS analysis. The conditions noted are these: 1 h.

≈ marks a conversion by molar mass, not a printed value.

Consider `C[C@@H](N1Cc2cc(Br)sc2C1=O)[C@](O)(Cn1cncn1)c1ccc(F)cc1F`, for which the MIC in data set [1] came out at 0.25 mg/L (≈ 0.533 µM); in data set [2], 0.0156 mg/L (≈ 0.0332 µM); in data set [3], 0.0625 mg/L (≈ 0.133 µM); in data set [4], 0.0625 mg/L (≈ 0.133 µM); in data set [5], 0.0156 mg/L (≈ 0.0332 µM); in data set [6], 0.0156 mg/L (≈ 0.0332 µM). Also, the CLH in data set [7] amounted to 5 µL/min/mg.
Take `C[C@@H](N1Cc2sc(-c3ccc(C#N)nc3)cc2C1=O)[C@](O)(Cn1cncn1)c1ccc(F)cc1F`: the MIC was found to be 32 mg/L (≈ 65 µM) in data set [1]; 0.0156 mg/L (≈ 0.0317 µM) in data set [2]; 0.0156 mg/L (≈ 0.0317 µM) in data set [3]; 0.0625 mg/L (≈ 0.127 µM) in data set [4]; 0.0156 mg/L (≈ 0.0317 µM) in data set [5]; 0.0156 mg/L (≈ 0.0317 µM) in data set [6].
As for `C[C@@H](N1Cc2cc(-c3ccncc3)sc2C1=O)[C@](O)(Cn1cncn1)c1ccc(F)cc1F`, the MIC in data set [1] is 1 mg/L (≈ 2.14 µM); in data set [2] it was 0.0312 mg/L (≈ 0.0668 µM); in data set [3], 0.0156 mg/L (≈ 0.0334 µM); in data set [4], 0.0625 mg/L (≈ 0.134 µM); in data set [5] it was 0.0312 mg/L (≈ 0.0668 µM); in data set [6] it was 0.0156 mg/L (≈ 0.0334 µM).
With `COc1ccc(-c2cc3c(s2)C(=O)N([C@H](C)[C@](O)(Cn2cncn2)c2ccc(F)cc2F)C3)cn1`, the MIC came out at 8 mg/L (≈ 16.1 µM) in data set [1]; 0.0312 mg/L (≈ 0.0628 µM) in data set [2]; 0.0312 mg/L (≈ 0.0628 µM) in data set [3]; 0.125 mg/L (≈ 0.251 µM) in data set [4]; 0.0312 mg/L (≈ 0.0628 µM) in data set [5]; 0.0156 mg/L (≈ 0.0314 µM) in data set [6].
Regarding `COc1ccc(-c2cc3c(s2)CN([C@H](C)[C@](O)(Cn2cncn2)c2ccc(F)cc2F)C3=O)cn1`, the MIC came to 64 mg/L (≈ 129 µM) in data set [1]; 0.0156 mg/L (≈ 0.0314 µM) in data set [2]; 0.0156 mg/L (≈ 0.0314 µM) in data set [3]; 0.0156 mg/L (≈ 0.0314 µM) in data set [4]; 0.0156 mg/L (≈ 0.0314 µM) in data set [5]; 0.0156 mg/L (≈ 0.0314 µM) in data set [6].
As for `C[C@@H](N1Cc2cc(-c3cncnc3)sc2C1=O)[C@](O)(Cn1cncn1)c1ccc(F)cc1F`, the MIC in data set [1] is 4 mg/L (≈ 8.54 µM); in data set [2], 0.0156 mg/L (≈ 0.0333 µM); in data set [3], 0.0312 mg/L (≈ 0.0667 µM); in data set [4], 0.125 mg/L (≈ 0.267 µM); in data set [5], 0.0625 mg/L (≈ 0.133 µM); in data set [6], 0.0312 mg/L (≈ 0.0667 µM).
With `C[C@@H](N1CCc2nc(-c3cncnc3)sc2C1)[C@](O)(Cn1cncn1)c1ccc(F)cc1F`, the MIC in data set [1] amounted to 2 mg/L (≈ 4.26 µM); in data set [2], 0.0625 mg/L (≈ 0.133 µM); in data set [3], 0.0625 mg/L (≈ 0.133 µM); in data set [4], 0.0625 mg/L (≈ 0.133 µM); in data set [5], 0.0625 mg/L (≈ 0.133 µM); in data set [6], 0.0312 mg/L (≈ 0.0666 µM).
For the molecule `C[C@@H](N1Cc2cc(-c3ccc(Cl)cc3)sc2C1=O)[C@](O)(Cn1cncn1)c1ccc(F)cc1F`, the MIC in data set [1] was 8 mg/L (≈ 16 µM); in data set [2] it was 0.0156 mg/L (≈ 0.0311 µM); in data set [3], 0.0625 mg/L (≈ 0.125 µM); in data set [4], 0.0625 mg/L (≈ 0.125 µM); in data set [5], 0.0625 mg/L (≈ 0.125 µM); in data set [6] it was 0.0156 mg/L (≈ 0.0311 µM).

The values above are taken from ChEMBL document CHEMBL3616399, “Design, synthesis, and structure-activity relationship studies of novel thienopyrrolidone derivatives with strong antifungal activity against Aspergillus fumigates” (Eur J Med Chem, 2015).
